Reference: the M2OR odorant receptor database

target: T1, OR8D1 (Homo sapiens) (UniProt Q8WZ84); conditions: stereoisomer not certain
T1 sequence (whole entry): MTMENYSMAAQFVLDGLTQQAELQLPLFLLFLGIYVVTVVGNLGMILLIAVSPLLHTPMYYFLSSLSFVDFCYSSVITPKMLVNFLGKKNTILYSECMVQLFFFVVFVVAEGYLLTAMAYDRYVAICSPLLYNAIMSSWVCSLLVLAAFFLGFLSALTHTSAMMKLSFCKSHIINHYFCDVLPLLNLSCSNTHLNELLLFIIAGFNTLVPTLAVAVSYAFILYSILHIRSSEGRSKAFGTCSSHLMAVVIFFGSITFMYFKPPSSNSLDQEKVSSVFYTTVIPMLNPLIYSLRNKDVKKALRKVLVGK
Summary of the method: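 Values were gathered from published papers (main text and supplementary material), with extra details requested from the original authors when needed, and checked for typos and inconsistencies. Each receptor–molecule pair is called responsive (active) if the original authors judged the measured signal statistically different from baseline, and non-responsive (inactive) otherwise. Assay methods varied by source, often transient mammalian cell-line luciferase assays. Recorded details include cell line, G-protein, co-transfected protein and tags.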

Odorant receptor agonist call, inactive:
CSSc1ccoc1C
CCC=CCCC=CC=O
CCC(C)CCC(=O)[O-] (configuration not stated)
CCCC1CCCC(=O)O1 (configuration not stated)
CCCCC1OC(=O)CC1C (configuration not stated)
Cc1ccc(O)cc1
O=c1ccc2ccccc2o1
O=C(O)CCc1ccccc1
CCCSSCCC
C=C1CCC2CC1C2(C)C (configuration not stated)
CCCCCCCC1CCC(=O)O1 (configuration not stated)
CCOC(=O)CC(C)C
CSC
C=CC(=O)CC
CCc1ccc(O)cc1
CC1=CCC(C(C)(C)S)CC1 (configuration not stated)
COc1nccnc1CC(C)C
CC(C)(S)CCOC=O
CC(=O)OCC=Cc1ccccc1
CCCCCC(=O)OCC
CCCCCCC1CCC(=O)O1 (configuration not stated)
CCCCCCCC(=O)OCC
COc1ccc2ccc(=O)oc2c1
CC1=CCC2CC1C2(C)C (configuration not stated)
Cc1occc(=O)c1O
OCCc1ccccc1
SCCc1ccccc1
CCCCCCCCC1CCC(=O)O1 (configuration not stated)
CSCSC
CCCCCC=CC=O
C=Cc1ccc(O)cc1
CC(=O)C(C)O (configuration not stated)
CCOC(=O)CCC(C)C
CCCSSSCCC
C=CCSC
Cc1ccc(C(C)C)cc1
CCCC=CC=O
